High-throughput results from PubChem BioAssay.
Only some compounds are listed: those with a hit (about 2.6% of all), similar ones and a draw of the others.
PvdQ inh: P. aeruginosa PvdQ acylase inhibitors, primary screen, biochemical, fluorescence, plate reader and imaging, single point; PvdQ acylase [Pseudomonas aeruginosa LESB58]; purified PvdQ acylase; inhibition, % at 10 µM; 0.063% of 340,000 active; AID 488965, 2010; in the data active = inhibition above about 30%, passing the limit was not always enough; inconclusive = no clear call, values can overlap the other calls;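 note: 0% = vehicle neutral wells and 100% = reference inhibitor wells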
dFosB activator: activators of delta FosB homodimer, primary screen, biochemical, fluorescence polarization, TAMRA-CDK5 oligo, single point. AID 493131, 2011. activation, % at 25 µM. 0.99% of 340,000 active. Protein FosB (Mus musculus), P13346. purified delta FosB; percent of positive-control signal above neutral wells;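 active = mean activation above about 17%, with every replicate also reaching it, limit read from the data, passing the limit was not always enough; inconclusive = only one of the two conditions met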
Target sequence (P13346 whole entry, looked up): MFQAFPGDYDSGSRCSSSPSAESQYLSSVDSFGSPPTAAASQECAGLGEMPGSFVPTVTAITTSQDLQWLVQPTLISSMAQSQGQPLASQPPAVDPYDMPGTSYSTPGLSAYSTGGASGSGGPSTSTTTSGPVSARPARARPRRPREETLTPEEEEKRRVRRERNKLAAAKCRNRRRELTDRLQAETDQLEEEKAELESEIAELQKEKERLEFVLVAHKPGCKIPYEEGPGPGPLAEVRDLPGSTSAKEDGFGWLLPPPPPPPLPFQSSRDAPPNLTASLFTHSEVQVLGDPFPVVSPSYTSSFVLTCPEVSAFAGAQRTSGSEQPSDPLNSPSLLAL
SR-BI DiI-HDL act: activators of SR-BI mediated DiI-HDL uptake, primary screen, ldlA[mSR-BI] CHO cells, DiI fluorescence. 3 h; 100 = double the neutral-control signal. 0.096% of 320,000 active. AID 504775, 2011. activation, % at 12.5 µM;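 active = mean replicate activation of at least 60% and every replicate at or above 60%; inconclusive = mean or all-replicate condition met, but not both; inactive = mean below 60% and not all replicates reaching 60%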;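 note: 0% = median plate neutral-control signal and 100% = twice that signal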
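Material: SR-BI-overexpressing, LDLR-lacking CHO cells | Dosing: Single compound concentration, delivered by pin transfer | Probe or stimulus: Labelled HDL, 10 µg/mL | Signal: Bottom-read cell fluorescence after medium removal, ex 550/em 595 nm | Schedule: 3 h, 37 °C | Evaluation: HDL uptake via cellular fluorescence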
Ecoli rRNA inh: reduced GFP signal of wild-type E. coli, primary screen, bacterial rRNA inhibitor project, GFP/RFP fluorescence, OD600, single point | GFP signal change (wild-type ribosome), % (no concentration beside the values) | E. coli WT GFP vs humanized-ribosome RFP mutants, 24 h; hits give low values; DMSO median 0, no signal -100 | 1.6% of 350,000 active;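 active = significant combined selectivity score with lowered wild-type GFP, culture density cut under 30%, mutant RFP and density less affected; inactive = any of these conditions unmet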
SR-BI DiI inh: inhibitors of SR-BI mediated HDL lipid uptake, primary screen, ldlA[mSR-BI] cells, fluorescence, single point | ldlA[mSR-BI] CHO cells, DiI-HDL uptake fluorescence, 3 h | Scavenger receptor class B member 1 (Mus musculus), Q61009 | inhibition, % at 12.5 µM | 0.96% of 320,000 active;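 active = mean replicate inhibition of at least 70% and a set share of replicates each scoring 70 or more; inconclusive = meets just one of the two criteria; inactive = fails both criteria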;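 note: 0% = median of neutral control wells and 100% = median of positive control wells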
XiGFP reactiv: activators of inactive X chromosome reactivation, primary screen, imaging, XiGFP fibroblasts, GFP high-content imaging, set 2. activation, % at 7.58 µM. XiGFP mouse fibroblasts, % GFP-positive cells imaging, 3 d; cells co-treated with 5-aza-dC sensitizer; scaled so ellipticine positive control = 100%. 0.055% of 360,000 active;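 active = mean normalized replicate activation at least 10% and every replicate at or above 10%; inconclusive = only one of the two criteria met; inactive = mean below 10% and not all replicates reach 10%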;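 note: 0% = median of on-plate neutral control wells and 100% = ellipticine 6 µM median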
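System: 68-5-11 XiGFP fibroblast line; Timing: 3 days compound exposure; Compound dosing: one concentration, pinned; Benchmarks: positive control ellipticine, 6 µM final; Buffer or medium: DMEM containing 5-aza-dC.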
DiI quench: counter-screen for SR-BI lipid transfer inhibitors: DiI fluorescence quenchers; AID 540326; cell-free DiI-HDL fluorescence quenching, 30 min; 20% of 470 active; AC50, µM (top dose mostly 35 µM), without a hit: at the highest dose activity change, negative = quenching; shares compounds with SR-BI DiI inh;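 active = quenching, a falling signal, with AC50 below a set limit tied to the top valid dose, actives reach about 32 µM in these data; inconclusive = no clear call, values can overlap the other calls; inactive = rising signal, and the rest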
* = called active by the depositor; ? = inconclusive; . = not tested or not shown; ! = not confirmed by another sample.

SMILES | PvdQ inh | dFosB activator | SR-BI DiI-HDL act | Ecoli rRNA inh | SR-BI DiI inh | XiGFP reactiv | DiI quench
O=C(CN1CCN(c2ncc(C(F)(F)F)cc2Cl)CC1)NCCNc1ncc(C(F)(F)F)cc1Cl | -7.8 | -4.4 | -75.4 | . | 75.4* | . | -0.6%
Cc1ccc(-c2sc(-c3ccccc3)nc2CC(=O)Nc2ccccc2F)cc1 | -1.7 | -1.6 | -77.4 | . | 77.3* | 0.3 | 4.7%
CNC(=O)c1ccc(Nc2nnc(-c3ccc(C(N)=O)cc3)c3ccccc23)cc1 | 7.2 | -13.1 | -11.9 | 5.9 | 11.9 | -0.1 | .
C=CCc1c(C)nc2c(OC)cccc2c1Cl | -13.7 | -14.4 | 6.5 | -20.9 | -6.5 | 0.0 | .
CCN(CC)C(=O)Oc1nnc(SC(C)C)n1-c1ccc(Cl)c(Cl)c1 | 10.3 | -8.4 | -27.0 | -16.4 | 27.1 | 0.2 | .
O=C(NCC1CCCCC1)c1cccc([N+](=O)[O-])c1 | 0.3 | -2.0 | -1.2 | 0.9 | 1.2 | 0.1 | .
C[C@H](CO)N1C[C@H](C)[C@@H](CN(C)C(=O)Nc2ccc(F)cc2)Oc2ccc(N(C)C)cc2C1=O | . | . | . | 3.2 | . | -0.6 | .
Clc1ccc(Cn2nnc(-c3ccc(N4CCOCC4)cc3)n2)cc1 | 2.0 | 0.4 | -83.5 | . | 83.5* | . | -5.7%
Cc1ccc(C2=NOC3(CC(=O)N(c4ccccc4)C3=O)C2)cc1 (stereo not given) | -12.2 | -5.7 | -2.1 | 4.6 | 2.1 | -0.1 | .
CCC(C)c1ccccc1N1CC(C(=O)N2CCN(S(=O)(=O)c3ccccc3Br)CC2)CC1=O (stereo not given) | -2.4 | -7.2 | -78.1 | -9.9 | 78.1* | -0.1 | -0.8%
COc1ccccc1Nc1nc(-c2sc(NC(=O)c3ccccc3)nc2C)cs1 | -14.5 | -1.0 | -59.2 | -1.0 | 59.2 | 0.0 | .
O=C(CN1CCC(n2nnc3cc(F)ccc32)CC1)NC1CC1 | 2.1 | -3.2 | 4.7 | . | -4.7 | . | .
c1ccc(CSc2nnc(NC3CCCCC3)s2)cc1 | . | . | . | -3.3 | . | 0.0 | .
CCCN1[C@@H]2c3ccc(/C=C/c4ccccc4)c(=O)n3C[C@@H]2[C@@H](CO)[C@@H]1C(=O)NCC1CC1 | . | . | . | -6.4 | . | 0.4 | .
CCOC(=O)c1cccc(NC(=O)CSc2nc(N)cc(N)n2)c1 | -13.2 | -1.9 | -9.4 | . | 9.4 | . | .
COc1ccc(-c2[nH]c(-c3ccc(F)cc3)nc2SCC(=O)NC2CCCC2)cc1 | 2.8 | -9.3 | -78.4 | -1.6 | 78.4* | -0.1 | 26.1µM*
O=C(NNc1c(F)c(F)cc(F)c1F)C1CCN(S(=O)(=O)c2ccccc2F)CC1 | -4.8 | -1.2 | -79.1 | 6.4 | 79.1* | 0.0 | -0.8%
Cc1ccc(NC(=O)C2CCN(C(=O)[C@@H]3Cc4ccccc4CN3)CC2)cc1 | -2.5 | -9.2 | 6.9 | 12.5 | -6.9 | 0.1 | .
O=C(COc1ccc(-n2cnnn2)cc1)NCCc1ccc(F)cc1 | -10.6 | -6.2 | 1.8 | . | -1.8 | . | .
Cc1c(C(=O)Nc2ccc(Cl)cc2)c2ccccn2c1CCc1ccncc1 | -7.2 | -8.5 | -96.6 | . | 96.6* | 0.1 | 31.5µM*
Cc1cc(CN(C)C(=O)C2CCC(=O)N(CCc3cccc(F)c3)C2)on1 (stereo not given) | -10.2 | -1.0 | 12.5 | 12.6 | -12.5 | 0.2 | -5.7%
COc1ccc(-c2nnn(CC(=O)N3CCN(c4ccccc4OC)CC3)n2)cc1 | -3.8 | -0.7 | -56.3 | . | 56.3 | . | .
Cn1cnc([N+](=O)[O-])c1Oc1cccc(O)c1 | -4.2 | 1.6 | -11.9 | . | 11.9 | 0.3 | .
CC(=O)N1CCc2cc(Br)cc(S(=O)(=O)NCCN3CCCCC3C)c21 (stereo not given) | 0.4 | 1.0 | 34.2 | . | -34.2 | . | .
N#Cc1ccc(C(=O)N2CCC3CC2c2cc(-c4ccccc4)ccc23)cc1 (stereo not given) | -8.5 | 1.3 | -5.2 | 1.8 | 5.2 | -0.1 | -3.4%
SMILES | PvdQ inh | dFosB activator | SR-BI DiI-HDL act | Ecoli rRNA inh | SR-BI DiI inh | XiGFP reactiv | DiI quench
COc1ccc(NC(=O)Nc2ccc3c(c2)C(=O)N([C@H](C)CO)C[C@@H](C)[C@H](CN(C)C(=O)Nc2ccccc2)O3)cc1 | . | . | . | -2.4 | . | 0.7 | .
CCOC(=O)c1c(Nc2nc(C)c(C(=O)NC)s2)sc(C)c1C | -16.0 | -12.1 | -93.3 | . | 93.3* | . | -13.5%
Cc1cc(Br)ccc1OCc1nnc(-c2ccccc2)o1 | . | . | . | 1.9 | . | 0.0 | .
Cc1cccc(-c2ccc3c(c2)C2CC3CCN2C(=O)OCc2ccccc2)c1 (stereo not given) | -17.8 | -6.0 | -84.7 | -4.8 | 84.7* | -0.1 | -1.6%
CC(=O)c1c(C)[nH]c(C(=O)OCc2nc3ccsc3c(=O)[nH]2)c1C | -3.1 | -5.9 | -71.1 | -18.5 | 71.1* | 0.4 | -6.0%
O=C(NN1C(=O)C2C3C=CC([C@H]4CC34)[C@@H]2C1=O)c1ccc(Br)cc1 (stereo not given in full) | -0.3 | -0.7 | -6.4 | -9.5 | 6.4 | -0.1 | .
COCC#Cc1ccc2c(c1)O[C@@H](CN(C)C(=O)c1ccccc1)[C@@H](C)CN([C@@H](C)CO)S2(=O)=O | . | . | . | -3.2 | . | 0.0 | .
CC(=O)c1cc(C#N)c(SCc2ccccc2C#N)nc1C | -7.8 | -2.2 | -74.7 | . | 74.7* | . | -1.0%
O=C(C1CCOCC1)N1CC(=O)N2[C@H](CO)[C@@H](c3ccc(C#CC4CCCCC4)cc3)[C@@H]2C1 | . | . | . | 2.5 | . | 0.1 | .
COc1ccccc1-n1cnc2cc(NCc3ccco3)ccc21 | 11.6 | -4.0 | -75.8 | . | 75.8* | . | -18.6%
CCOC(=O)C(=O)Nc1nc(-c2ccc3c(c2)CCN3C(=O)C2CC2)c(C)s1 | -10.8 | -10.5 | -56.1 | -1.0 | 56.1 | . | -10.9%
COc1ccc2oc(C(=O)OCC(=O)Nc3ccc(OC)c(S(N)(=O)=O)c3)c(C)c2c1 | -6.3 | -12.4 | -33.6 | -18.1 | 33.6 | -0.1 | .
O=C(NCCCO)C(=O)Nc1cc2c3c(c1)CCC(=O)N3CCC2 | 7.0 | 1.8 | 0.2 | 5.7 | -0.2 | -0.1 | .
